Measurements from ChEMBL document CHEMBL1140692, “Toward the development of chemoprevention agents. Part II: Chemo-enzymatic synthesis and anti-inflammatory activities of a new class of 5-amino-2-substitutedphenyl-1,3-dioxacycloalkanes” (Bioorg Med Chem, 2007).

Legend:
[1] = Permeability from apical to basolateral side of human Caco-2 cell membrane; format: ADME, cell-based
Caco-2 = assay: Ratio of permeability from apical to basolateral side over basolateral to apical side of human Caco-2 cell membrane; format: ADME, cell-based
[2] = Permeability from basolateral to apical side of human Caco-2 cell membrane; format: ADME, cell-based
[3] = Inhibition of bovine brain PKC; parameters: species or system Bos taurus
Mus musculus [4] = assay: Gastrointestinal toxicity in mouse assessed as tail bleeding time at 200 mg/kg, po after 60 mins; format: organism-based; parameters: dose 200 mg/kg, route oral; settings: in vivo, 1 h
Summary of the method: (§1)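 Male mice (18–22 g) are dosed orally and compared with an NS group. At 30, 45, 60 and 90 min after dosing, each mouse is restrained in a tube holder and a 2-mm cut is made on the tail. Blood is wiped away every 30 s until flow stops, and the time to cessation is recorded.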

Mus musculus [5] = assay: Gastrointestinal toxicity in mouse assessed as tail bleeding time at 200 mg/kg, po after 30 mins; format: organism-based; parameters: dose 200 mg/kg, route oral; settings: in vivo, 0.5 h; summary of the method: as §1
Mus musculus [6] = assay: Gastrointestinal toxicity in mouse assessed as tail bleeding time at 200 mg/kg, po after 90 mins; format: organism-based; parameters: dose 200 mg/kg, route oral; settings: in vivo, 1.5 h; summary of the method: as §1
Mus musculus [7] = assay: Gastrointestinal toxicity in mouse assessed as tail bleeding time at 200 mg/kg, po after 45 mins; format: organism-based; parameters: dose 200 mg/kg, route oral; settings: in vivo, 0.75 h; summary of the method: as §1

SMILES	Papp A→B [1]	Ratio (Caco-2)	Papp B→A [2]	IC50 [3]	Time (Mus musculus [4])	Time (Mus musculus [5])	Time (Mus musculus [6])	Time (Mus musculus [7])
C[C@@H]1O[C@H](/C=C/c2ccccc2)OC[C@H]1NC(=O)Cc1ccccc1	8.8 ×10⁻⁶ cm/s	1.23	7.15 ×10⁻⁶ cm/s					
C[C@@H]1O[C@@H](c2ccc(Cl)cc2)OC[C@H]1NC(=O)Cc1ccccc1	10.2 ×10⁻⁶ cm/s	1.46	7 ×10⁻⁶ cm/s					
O=C(Cc1ccccc1)N[C@H]1CO[C@@H](c2ccc([N+](=O)[O-])cc2)OC1				2770 µM				
N[C@H]1CO[C@@H](c2ccccc2)OC1					117.6 s	119.2 s	118.7 s	118.8 s
O=C(Cc1ccccc1)N[C@H]1CCO[C@@H](c2ccc(Cl)cc2)OC1				2950 µM				
N[C@H]1CCO[C@@H](c2ccc([N+](=O)[O-])cc2)OC1					117.9 s	117.8 s	117.2 s	118.5 s
N[C@H]1CO[C@@H](c2ccc([N+](=O)[O-])cc2)OC1					120.6 s	119.4 s	119.4 s	118.7 s
N[C@H]1CCCO[C@@H](c2cccc([N+](=O)[O-])c2)OC1					118.5 s	119.3 s	119.3 s	118.2 s
O=C(Cc1ccccc1)N[C@H]1CCO[C@H](c2cccc([N+](=O)[O-])c2)OC1				2930 µM				
C[C@@H]1O[C@H](c2cccc([N+](=O)[O-])c2)OC[C@H]1N					119.5 s	118.9 s	118.2 s	118.2 s
N[C@H]1CCCO[C@@H](c2ccc([N+](=O)[O-])cc2)OC1					118.4 s	118.6 s	117.6 s	119 s
N[C@H]1CCCO[C@@H](c2ccc(Cl)cc2)OC1					118.4 s	119.4 s	117.8 s	117.5 s
N[C@H]1CO[C@@H](c2cccc([N+](=O)[O-])c2)OC1					119.1 s	119.3 s	120.2 s	118.2 s
N[C@H]1CCO[C@@H](c2cccc([N+](=O)[O-])c2)OC1					118.5 s	120.1 s	118.6 s	118.7 s
N[C@H]1CCO[C@H](c2cccc([N+](=O)[O-])c2)OC1					119 s	117.9 s	118.5 s	118.6 s
O=C(Cc1ccccc1)N[C@H]1CO[C@H](/C=C/c2ccccc2)OC1	8.86 ×10⁻⁶ cm/s	1.21	7.32 ×10⁻⁶ cm/s					
O=C(Cc1ccccc1)N[C@H]1CO[C@@H](c2ccc(Cl)cc2)OC1				2690 µM				
O=C(Cc1ccccc1)N[C@H]1CCO[C@@H](c2cccc([N+](=O)[O-])c2)OC1				3010 µM				
N[C@H]1CCCO[C@H](c2ccc([N+](=O)[O-])cc2)OC1					118.5 s	118.6 s	117.7 s	120.3 s
N[C@H]1CO[C@H](c2ccc(Cl)cc2)OC1					118.7 s	119 s	119.6 s	118.9 s
C[C@@H]1O[C@H](c2ccc(Cl)cc2)OC[C@H]1NC(=O)Cc1ccccc1	10.2 ×10⁻⁶ cm/s	1.48	6.86 ×10⁻⁶ cm/s					
C[C@@H]1O[C@H](c2ccc([N+](=O)[O-])cc2)OC[C@H]1NC(=O)Cc1ccccc1	10.3 ×10⁻⁶ cm/s	1.49	6.93 ×10⁻⁶ cm/s					
Cc1ccc([C@H]2OC[C@@H](N)[C@H](C)O2)cc1					119.8 s	120.9 s	118.7 s	121 s

SMILES	Papp A→B [1]	Ratio (Caco-2)	Papp B→A [2]	IC50 [3]	Time (Mus musculus [4])	Time (Mus musculus [5])	Time (Mus musculus [6])	Time (Mus musculus [7])
N[C@H]1CCO[C@@H](c2ccc(Cl)cc2)OC1					118.6 s	118.4 s	119 s	119.6 s
Cc1ccc([C@H]2OC[C@@H](N)CO2)cc1					118.7 s	118.3 s	118.4 s	119 s
N[C@H]1CCO[C@H](c2ccc(Cl)cc2)OC1					119.2 s	117.9 s	118.6 s	118.5 s
O=C(Cc1ccccc1)N[C@H]1CO[C@H](c2cccc([N+](=O)[O-])c2)OC1				2900 µM				
O=C(Cc1ccccc1)N[C@H]1CO[C@H](c2ccc([N+](=O)[O-])cc2)OC1				2850 µM				
O=C(Cc1ccccc1)N[C@H]1CCO[C@@H](c2ccc([N+](=O)[O-])cc2)OC1				2980 µM				
O=C(Cc1ccccc1)N[C@H]1CCO[C@H](c2ccc(Cl)cc2)OC1				2920 µM				
Cc1ccc([C@@H]2OC[C@@H](N)[C@H](C)O2)cc1					118.9 s	120.4 s	117.7 s	118.5 s
C[C@@H]1O[C@H](c2ccccc2)OC[C@H]1N					118.6 s	118.7 s	118.9 s	118.9 s
N[C@H]1CCCO[C@H](c2cccc([N+](=O)[O-])c2)OC1					121.5 s	117.8 s	118 s	117.9 s
N[C@H]1CCCO[C@H](c2ccc(Cl)cc2)OC1					119.1 s	117.9 s	118.3 s	118.7 s
N[C@H]1CCO[C@H](c2ccc([N+](=O)[O-])cc2)OC1					118.6 s	118.5 s	117.9 s	119 s
C[C@@H]1O[C@@H](c2ccc([N+](=O)[O-])cc2)OC[C@H]1NC(=O)Cc1ccccc1	10.4 ×10⁻⁶ cm/s	1.49	6.98 ×10⁻⁶ cm/s					
N[C@H]1CO[C@@H](c2ccc(Cl)cc2)OC1					120.9 s	118.5 s	119.4 s	118.9 s
O=C(Cc1ccccc1)N[C@H]1CO[C@@H](c2cccc([N+](=O)[O-])c2)OC1				2810 µM				
O=C(Cc1ccccc1)N[C@H]1CO[C@H](c2ccc(Cl)cc2)OC1				2710 µM				
O=C(Cc1ccccc1)N[C@H]1CO[C@@H](/C=C/c2ccccc2)OC1	8.97 ×10⁻⁶ cm/s	1.14	7.87 ×10⁻⁶ cm/s					
O=C(Cc1ccccc1)N[C@H]1CCO[C@H](c2ccc([N+](=O)[O-])cc2)OC1				2860 µM				
N[C@H]1CO[C@H](c2ccccc2)OC1					119.7 s	119.3 s	119.6 s	119.2 s
N[C@H]1CO[C@H](c2ccc([N+](=O)[O-])cc2)OC1					118.6 s	119.5 s	118.9 s	117.7 s
N[C@H]1CO[C@H](c2cccc([N+](=O)[O-])c2)OC1					118.4 s	118.8 s	118.7 s	118 s
Cc1ccc([C@H]2OC[C@H](N)CO2)cc1					119.5 s	118.5 s	117.8 s	119.2 s
C[C@@H]1O[C@@H](c2cccc([N+](=O)[O-])c2)OC[C@H]1N					117.4 s	118.9 s	118.3 s	119.2 s
